Measurements collected from several papers.
Each line is one published result; the experiments were not run side by side.
pH: 7.4

SMILES	method	medium	time	logD
N=C(CC(O)c1cc2c(F)cc(F)cc2c2cc(C(F)(F)F)ccc12)Nc1ccc(F)c(F)c1 (stereo not shown)				4.96
CN1CCN(c2cccc(-c3ccc4ncnc(Nc5ccc([N+](=O)[O-])c(C(F)(F)F)c5)c4c3)c2)CC1	shake flask	aqueous buffer		> 3.9
C[C@H]1[C@@H](C(=O)NCc2nc(-c3ccc(C#N)cc3)cs2)CCCN1C(=O)[C@H]1CCC(=O)O1	shake flask	aqueous buffer		1.4
CC(C)N=c1cc2n(-c3ccc(Cl)cc3)c3ccccc3nc-2cc1Nc1ccc(Cl)cc1	shake flask	aqueous buffer		5.76
CN1CCN(c2ccc(-c3ccc4nncc(Nc5ccc(OC(F)(F)F)cc5)c4c3)cc2)CC1	shake flask	aqueous buffer		5.1
O=[N+]([O-])c1ccc(Nc2ncnc3ccc(-c4cccc(N5CCOCC5)c4)cc23)cc1C(F)(F)F	shake flask	aqueous buffer		> 3.4
C[C@H](O)c1ccc(NS(=O)(=O)c2ccc(OCC3CCC3)c(Cl)c2)c2nn(C)cc12	shake flask	aqueous buffer		3.8
CN1CCN(c2cccc(-c3ccc4ncnc(Nc5ccc(Cl)c(C(F)(F)F)c5)c4c3)c2)CC1	shake flask	aqueous buffer		> 4.3
CNS(=O)(=O)c1ccc(Nc2ncc(C(F)(F)F)c(N3CCC(C)(O)CC3)n2)c(C)c1	shake flask	aqueous buffer	1 h	3.8
C=CC(=O)N1CC2(CCN(c3nc4c(c(-c5cc(O)cc6ccccc56)c3F)COC(C)(C)C4)C2)C1				4.5
C[C@@H]1COCCN1c1cccc(-c2ccc3ncnc(Nc4ncco4)c3c2)c1	shake flask	aqueous buffer		4.2
CNS(=O)(=O)c1ccc(Nc2ncc(C(F)(F)F)c(N3CCC[C@](C)(O)C3)n2)c(C)c1	shake flask	aqueous buffer	1 h	3.4
CCOCC(=O)N1CCC[C@H](C(=O)NCc2nc(-c3ccc(C#N)nc3)cs2)C1	shake flask	aqueous buffer		1
C=CC(=O)N1CC2(CCN(c3nc4c(c(-c5c(C)ccc6[nH]ncc56)c3C#N)CCC(C)(C)C4)C2)C1				4.3
NCCOCC(=O)N1CCC[C@H](C(=O)NCc2nc(-c3ccc(C(F)(F)F)cc3)cs2)C1	shake flask	aqueous buffer		0.47
Cc1nc(Nc2ncnc3ccc(-c4cccc(N5CCOCC5)c4)cc23)oc1C	shake flask	aqueous buffer		4.3
CNS(=O)(=O)c1ccc(Nc2ncc(C(F)(F)F)c([C@H]3CC[C@@](C)(O)CC3)n2)c(C)c1	shake flask	aqueous buffer	1 h	4
O=C(O)c1ccc(NS(=O)(=O)c2ccc(Cl)c(Cl)c2)c2ncccc12	shake flask	aqueous buffer		0.9
O=C(NCc1nc(-c2ccc(C(F)(F)F)cc2)cs1)[C@H]1CCCN(C(=O)CO[C@H]2CCCNC2)C1	shake flask	aqueous buffer		0.81
O=C(O)c1ccc(NS(=O)(=O)c2ccc(Cl)c(Cl)c2)cc1	shake flask	aqueous buffer		0.6
Cc1ccc(Nc2cnnc3ccc(-c4ccc(N5CCN(C)CC5)cc4)cc23)cn1	shake flask	aqueous buffer		3.5
C[C@H](O)c1cnc(NS(=O)(=O)c2ccc(C(F)(F)F)c(Cl)c2)nc1	shake flask	aqueous buffer		0.4
Clc1ccc(Nc2ncnc3ccc(-c4cccc(N5CCOCC5)c4)cc23)cc1	shake flask	aqueous buffer		> 4.6
C=CC(=O)N1CC2(CCN(c3nc4c(c(-c5c(C)ccc6[nH]ncc56)c3C#N)C[C@H]3C[C@@H]4C3(C)C)C2)C1				4.4
Cn1cc(Nc2ncnc3ccc(-c4cccc(N5CCOCC5)c4)cc23)cn1	shake flask	aqueous buffer		3.7
COCC(=O)N1CCC[C@H](C(=O)NCc2nc(-c3ccc(C#N)cc3)cs2)C1	shake flask	aqueous buffer		1.5
Cc1ccc(Nc2ncnc3ccc(-c4cccc(N5CCOCC5)c4)cc23)cc1	shake flask	aqueous buffer		> 4.1
CC(C)(N)COCC(=O)N1CCC[C@H](C(=O)NCc2nc(-c3ccc(C(F)(F)F)cc3)cs2)C1	shake flask	aqueous buffer		1.4
